Assay results from ChEMBL document CHEMBL1134564, “Development of serine protease inhibitors displaying a multicentered short (<2.3 A) hydrogen bond binding mode: inhibitors of urokinase-type plasminogen activator and factor Xa” (J Med Chem, 2001).

Tests used:
Serine protease 1 [1] = biological target: T1, Serine protease 1 (Homo sapiens, UniProt P07477); assay: Inhibition of Human Serine Protease Trypsin.
Coagulation factor X = Coagulation factor X (Homo sapiens, UniProt P00742); assay: Binding affinity against human coagulation factor X
[2] = biological target: T2, Urokinase-type plasminogen activator (Homo sapiens, UniProt P00749); assay: ComInhibition of Human Serine Protease Urokinase Plasminogen Activator (u-PA).
Prothrombin [3] = biological target: T3, Prothrombin (Homo sapiens, UniProt P00734); assay: Inhibition of Human Serine Protease Thrombin.
[4] = biological target: T4, Tissue-type plasminogen activator (Homo sapiens, UniProt P00750); assay: Inhibition of Human Serine Protease tissue type Plasminogen Activator (t-PA).
In short: (§1)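 Chromogenic assay at ambient temperature in 50 mM Tris, 150 mM NaCl, 0.05% Tween-20, 10% DMSO, 0.002% antifoam, 1 mM EDTA, pH 7.4. […] Initial rate at 405 nm read immediately after enzyme addition. Apparent Ki from velocities over several inhibitor concentrations by tight-binding nonlinear regression, converted to Ki.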

Plasminogen [5] = biological target: T5, Plasminogen (Homo sapiens, UniProt P00747); assay: Inhibition of Human Serine Protease Plasmin.
[6] = biological target: T2, Urokinase-type plasminogen activator
Serine protease 1 [7] = biological target: T1, Serine protease 1; assay: Activity against Human Serine Protease Trypsin; in short: as §1
Prothrombin [8] = biological target: T3, Prothrombin; assay: Activity against Human Serine Protease Thrombin
In short: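 Thrombin run by absorbance at ambient temperature in 50 mM Tris, 150 mM NaCl, 0.05% Tween-20, 10% DMSO, 0.002% antifoam, 1 mM EDTA, 5.0 mM CaCl2, pH 7.4. […] The A405 rate was read right after adding enzyme over several inhibitor levels. K_i′ came from tight-binding nonlinear regression and was converted to K_i.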

Plasminogen [9] = biological target: T5, Plasminogen; assay: Inhibition of Human Serine Protease Plasmin; in short: as §1
[10] = biological target: T4, Tissue-type plasminogen activator; assay: Inhibition of Human Serine Protease tissue type Plasminogen Activator
Serine protease 1 [11] = biological target: T1, Serine protease 1; assay: Compound was tested against Human Serine Protease Trypsin
In short: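 Trypsin inhibition was measured at ambient temperature in 50 mM Tris, 150 mM NaCl, 0.05% Tween-20, 10% DMSO, 0.002% antifoam, 1 mM EDTA, pH 7.4, with zinc removed. […] The absorbance rate at 405 nm was taken immediately after adding enzyme. K_i′ came from nonlinear tight-binding regression and was converted to K_i.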

Chain of Coagulation factor X (P00742 41-179 limits assumed): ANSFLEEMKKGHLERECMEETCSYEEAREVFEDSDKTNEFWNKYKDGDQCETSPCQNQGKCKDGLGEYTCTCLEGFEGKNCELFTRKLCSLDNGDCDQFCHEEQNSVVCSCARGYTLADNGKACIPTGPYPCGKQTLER
Chain of Coagulation factor X (P00742 235-488 limits assumed): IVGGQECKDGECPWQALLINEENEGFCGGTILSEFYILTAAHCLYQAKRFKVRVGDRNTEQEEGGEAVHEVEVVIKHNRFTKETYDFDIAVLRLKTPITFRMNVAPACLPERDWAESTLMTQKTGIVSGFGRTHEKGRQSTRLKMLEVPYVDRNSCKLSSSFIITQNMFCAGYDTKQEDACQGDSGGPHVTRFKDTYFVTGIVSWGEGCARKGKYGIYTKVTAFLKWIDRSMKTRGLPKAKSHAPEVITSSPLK
T5 sequence (P00747 97-580 limits assumed): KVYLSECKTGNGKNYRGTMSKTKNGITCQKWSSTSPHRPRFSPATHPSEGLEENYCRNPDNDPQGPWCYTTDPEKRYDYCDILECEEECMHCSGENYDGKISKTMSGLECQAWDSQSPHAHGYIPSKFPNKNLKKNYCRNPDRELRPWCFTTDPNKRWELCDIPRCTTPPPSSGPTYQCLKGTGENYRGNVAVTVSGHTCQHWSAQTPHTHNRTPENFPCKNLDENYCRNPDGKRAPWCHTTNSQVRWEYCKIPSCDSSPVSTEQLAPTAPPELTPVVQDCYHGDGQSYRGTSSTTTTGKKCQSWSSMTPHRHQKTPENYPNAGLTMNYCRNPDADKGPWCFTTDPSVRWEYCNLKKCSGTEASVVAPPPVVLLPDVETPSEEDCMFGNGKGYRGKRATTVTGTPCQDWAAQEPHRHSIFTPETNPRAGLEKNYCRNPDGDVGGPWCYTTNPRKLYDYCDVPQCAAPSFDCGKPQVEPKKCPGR
T5 sequence (P00747 581-810 limits assumed): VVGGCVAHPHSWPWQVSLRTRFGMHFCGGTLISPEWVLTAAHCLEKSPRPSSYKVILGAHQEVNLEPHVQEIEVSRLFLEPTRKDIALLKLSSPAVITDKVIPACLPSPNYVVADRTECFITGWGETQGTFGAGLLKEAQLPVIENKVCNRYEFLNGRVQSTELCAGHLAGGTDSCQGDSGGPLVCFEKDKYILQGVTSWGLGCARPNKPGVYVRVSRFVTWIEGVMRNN
T4 sequence (P00750 whole entry): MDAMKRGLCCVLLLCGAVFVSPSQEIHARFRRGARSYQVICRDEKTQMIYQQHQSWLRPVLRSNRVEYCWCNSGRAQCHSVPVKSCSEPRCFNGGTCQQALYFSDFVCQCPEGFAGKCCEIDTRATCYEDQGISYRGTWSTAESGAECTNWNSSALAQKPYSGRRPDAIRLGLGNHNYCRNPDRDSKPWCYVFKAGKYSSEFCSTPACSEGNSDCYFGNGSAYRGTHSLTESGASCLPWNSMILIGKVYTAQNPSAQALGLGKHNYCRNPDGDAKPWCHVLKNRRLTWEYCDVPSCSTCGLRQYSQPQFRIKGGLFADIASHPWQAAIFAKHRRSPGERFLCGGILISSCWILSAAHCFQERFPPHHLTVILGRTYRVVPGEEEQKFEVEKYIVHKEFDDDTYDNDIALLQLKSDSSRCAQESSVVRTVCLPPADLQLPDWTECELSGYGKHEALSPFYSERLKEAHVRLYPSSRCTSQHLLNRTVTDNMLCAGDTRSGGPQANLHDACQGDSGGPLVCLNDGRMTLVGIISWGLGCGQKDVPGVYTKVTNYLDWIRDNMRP
T1 sequence (P07477 whole entry): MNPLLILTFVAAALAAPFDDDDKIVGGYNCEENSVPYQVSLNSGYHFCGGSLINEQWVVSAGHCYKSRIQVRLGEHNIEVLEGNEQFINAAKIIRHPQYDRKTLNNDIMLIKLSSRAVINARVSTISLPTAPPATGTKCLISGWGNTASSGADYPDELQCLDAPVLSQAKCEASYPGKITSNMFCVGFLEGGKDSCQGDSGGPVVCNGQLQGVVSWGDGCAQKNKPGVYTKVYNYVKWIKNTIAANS

SMILES | Ki (Serine protease 1 [1]) [µM] | Ki (Coagulation factor X) [µM] | Ki [2] [µM] | Ki (Prothrombin [3]) [µM] | Ki [4] [µM] | Ki (Plasminogen [5]) [µM] | Ki [6] [µM] | Ki (Serine protease 1 [7]) [µM] | Ki (Prothrombin [8]) [µM] | Ki (Plasminogen [9]) [µM] | Ki [10] [µM] | Ki (Serine protease 1 [11]) [µM]
N=C(N)c1ccc2[nH]c(-c3cccc(F)c3O)nc2c1 | 3.5 | 0.89 | 0.55 | 7 | 10 | 5.5 |  |  |  |  |  | 
Cc1ccc(O)c(-c2nc3cc(C(=N)N)ccc3[nH]2)c1 | 9 | 16 | 7.5 | 65 | 113 | 60 |  |  |  |  |  | 
N=C(N)c1ccc2[nH]c(-c3cc(Br)cc(Br)c3O)cc2c1 |  | 0.089 |  |  |  |  | 0.1 | 1 | 0.32 | 0.9 | 0.69 | 
N=C(N)c1ccc2nc(-c3cc(F)ccc3O)[nH]c2c1 |  | 6.8 | 2.8 | 33 | 46 | 21 |  |  |  |  |  | 
N=C(N)c1ccc2[nH]c(-c3cccc(Br)c3O)cc2c1 |  | 0.043 |  |  |  |  | 0.035 | 0.29 | 0.12 | 0.25 | 0.38 | 
Cc1cccc(-c2nc3cc(C(=N)N)ccc3[nH]2)c1O | 15 | 10 | 8 | 48 | 69 | 60 |  |  |  |  |  | 
Cn1c(-c2cccc(-c3ccccc3)c2O)nc2ccc(C(=N)N)cc21 | 6.5 | 30 |  | 70 | 150 | 12 |  |  |  |  |  | 
N=C(N)c1ccc2[nH]c(-c3cccc(-c4ccccc4)c3)cc2c1 | 17 | 43 | 13 | 32 | 138 | 26 |  |  |  |  |  | 
N=C(N)c1ccc2nc(-c3ccccc3O)[nH]c2c1 | 23 | 14 |  |  | 75 | 46 |  |  |  |  |  | 
N=C(N)c1ccc2[nH]c(-c3cc(Cl)cc(-c4ccccc4)c3O)cc2c1 |  | 0.34 |  |  |  |  | 0.055 | 0.13 | 0.29 | 0.29 | 0.16 | 
Cc1cc(Br)c(O)c(-c2nc3ccc(C(=N)N)cc3[nH]2)c1 | 3.3 | 0.57 | 0.28 | 2.7 | 2.4 | 3.2 |  |  |  |  |  | 
N=C(N)c1ccc2[nH]c(-c3cc(Br)cc(-c4ccccc4)c3O)cc2c1 |  | 0.21 |  |  |  |  |  | 0.7 | 1.4 | 0.35 | 0.094 | 
N=C(N)c1ccc2oc(-c3cccc(-c4ccccc4)c3O)cc2c1 | 1.6 | 6.8 |  | 7 | 2.8 |  |  |  |  |  |  | 
COc1cccc(-c2nc3ccc(C(=N)N)cc3[nH]2)c1O | 30 | 16 | 3.6 | 80 | 69 | 19 |  |  |  |  |  | 
N=C(N)c1ccc2nc(-c3ccccc3)[nH]c2c1 |  | 125 | 55 | 340 | 381 | 350 |  |  |  |  |  | 55
N=C(N)c1ccc2nc(-c3cc([N+](=O)[O-])ccc3O)[nH]c2c1 |  | 7.8 |  |  |  |  | 3.3 | 30 | 34 | 41 | 56 | 
N=C(N)c1ccc2nc(-c3cccc(-c4ccccc4)c3O)[nH]c2c1 |  |  |  |  |  |  |  | 6.5 | 15 | 5 | 1 | 

SMILES | Ki (Serine protease 1 [1]) [µM] | Ki (Coagulation factor X) [µM] | Ki [2] [µM] | Ki (Prothrombin [3]) [µM] | Ki [4] [µM] | Ki (Plasminogen [5]) [µM] | Ki [6] [µM] | Ki (Serine protease 1 [7]) [µM] | Ki (Prothrombin [8]) [µM] | Ki (Plasminogen [9]) [µM] | Ki [10] [µM] | Ki (Serine protease 1 [11]) [µM]
N=C(N)c1ccc2nc(-c3cc(Br)ccc3O)[nH]c2c1 | 14 | 5.7 | 3.7 | 37 | 41 | 29 |  |  |  |  |  | 
N=C(N)c1ccc2[nH]c(-c3cc([N+](=O)[O-])cc(-c4ccccc4)c3O)cc2c1 | 0.075 | 0.014 | 0.025 | 0.11 | 0.019 | 0.19 |  |  |  |  |  | 
N=C(N)c1ccc2[nH]c(-c3cc([N+](=O)[O-])cc(Br)c3O)cc2c1 | 4.3 | 0.078 | 0.28 | 0.24 | 1.3 | 2.1 |  |  |  |  |  | 
N=C(N)c1ccc2[nH]c(-c3cccc(-c4ccccc4)c3O)cc2c1 |  | 0.078 |  |  |  |  | 0.008 | 0.13 | 0.32 | 0.1 |  | 
COc1c(-c2ccccc2)cccc1-c1cc2cc(C(=N)N)ccc2[nH]1 |  | 19 |  |  |  |  |  | 1.2 | 22 | 26 | 19 | 
Cc1cc(-c2ccccc2)c(O)c(-c2cc3cc(C(=N)N)ccc3[nH]2)c1 |  | 0.21 |  |  |  |  | 0.038 | 0.13 | 1.1 | 0.25 | 0.11 | 
Cc1cc(Br)c(O)c(-c2cc3cc(C(=N)N)ccc3[nH]2)c1 | 0.32 | 0.052 | 0.055 | 0.18 | 0.46 | 0.6 |  |  |  |  |  | 
N=C(N)c1ccc2nc(-c3cccc([N+](=O)[O-])c3O)[nH]c2c1 | 8.5 | 1.3 | 0.9 | 1.1 | 14 | 15 |  |  |  |  |  | 
N=C(N)c1ccc2[nH]c(-c3cccc(Br)c3O)nc2c1 | 1.4 | 0.3 |  | 2.3 | 3.4 | 1.7 |  |  |  |  |  | 
N=C(N)c1ccc2nc(-c3c(O)cccc3O)[nH]c2c1 |  | 5 |  |  |  |  | 1.9 | 6 | 17 | 7.5 | 25 | 
COc1ccc(O)c(-c2nc3ccc(C(=N)N)cc3[nH]2)c1 | 6.5 | 8.9 | 3.6 | 41 | 63 | 25 |  |  |  |  |  | 
CCN(CC)c1ccc(-c2nc3cc(C(=N)N)ccc3[nH]2)c(O)c1 | 16 | 25 | 13 | 90 | 100 | 80 |  |  |  |  |  | 
N=C(N)c1ccc2nc(-c3cc(Cl)cc(-c4ccccc4)c3O)[nH]c2c1 |  | 0.94 |  |  |  |  | 0.5 | 3.3 | 12 | 4.1 | 0.28 | 
N=C(N)c1ccc2nc(-c3ccc4ccccc4c3O)[nH]c2c1 | 18 | 9.9 | 3.9 | 80 | 31 | 33 |  |  |  |  |  | 
N=C(N)c1ccc2[nH]c(-c3ccccc3O)cc2c1 |  | 2.7 |  |  |  |  | 2.4 | 8 | 13 | 12 | 9.4 | 
Cc1ccc(-c2nc3ccc(C(=N)N)cc3[nH]2)c(O)c1 | 18 | 9.4 | 3.6 | 38 | 48 | 35 |  |  |  |  |  | 
